Laboratory results as given in ChEMBL document CHEMBL2157971, “Antitumor agents 294. Novel E-ring-modified camptothecin-4β-anilino-4'-O-demethyl-epipodophyllotoxin conjugates as DNA topoisomerase I inhibitors and cytotoxic agents” (Bioorg Med Chem, 2012).
pIC50: −log10 of the molar value. Active and inactive are the calls of the source. The calls are words filed in the database; no cut-off is given here.

Key:
[1] = Antiproliferative activity against human partially revertant camptothecin-resistant KBCPT100 cells after 72 hrs by […] blue dye assay; format: functional, cell-based; details: KBCPT100, 72 h
Procedure, shortened: (§1)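 KB, etoposide-resistant KB/7D (kept in 7 µM etoposide), CPT-resistant KB CPT 100 (kept in 100 nM CPT) and revertant KB CPT 100rev cells, all grown in RPMI 1640 with 10% FBS. Log-phase cells seeded at 5000 cells/mL and exposed to a range of drug concentrations for 72 h. Growth read by […] blue dye assay; IC50 = 50% growth inhibition. Resistance ratio = KBCPT100 IC50 over KB IC50.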

[2] = Antiproliferative activity against human camptothecin-resistant KBCPT100 cells after 72 hrs by […] blue dye assay; format: functional, cell-based; details: KBCPT100, 72 h; procedure, shortened: as §1
[3] = tested on: KB; experiment: Antiproliferative activity against human KB cells after 72 hrs by […] blue dye assay; format: functional, cell-based; procedure, shortened: as §1
[4] = Antiproliferative activity against human VP16-resistant KB-7d cells overexpressing MRP after 72 hrs by […] blue dye assay; format: functional, cell-based; details: KB7D; procedure, shortened: as §1
[5] = Resistance ratio of IC50 for human camptothecin-resistant KBCPT100 cells to IC50 for human KB cells; format: functional; procedure, shortened: as §1
[6] = molecular target: T1, DNA topoisomerase 1 (Homo sapiens) (UniProt P11387); experiment: Inhibition of recombinant DNA topoisomerase1-mediated topo1-linked DNA relegation activity at 25 uM after 30 mins by […]
T1 sequence (whole entry): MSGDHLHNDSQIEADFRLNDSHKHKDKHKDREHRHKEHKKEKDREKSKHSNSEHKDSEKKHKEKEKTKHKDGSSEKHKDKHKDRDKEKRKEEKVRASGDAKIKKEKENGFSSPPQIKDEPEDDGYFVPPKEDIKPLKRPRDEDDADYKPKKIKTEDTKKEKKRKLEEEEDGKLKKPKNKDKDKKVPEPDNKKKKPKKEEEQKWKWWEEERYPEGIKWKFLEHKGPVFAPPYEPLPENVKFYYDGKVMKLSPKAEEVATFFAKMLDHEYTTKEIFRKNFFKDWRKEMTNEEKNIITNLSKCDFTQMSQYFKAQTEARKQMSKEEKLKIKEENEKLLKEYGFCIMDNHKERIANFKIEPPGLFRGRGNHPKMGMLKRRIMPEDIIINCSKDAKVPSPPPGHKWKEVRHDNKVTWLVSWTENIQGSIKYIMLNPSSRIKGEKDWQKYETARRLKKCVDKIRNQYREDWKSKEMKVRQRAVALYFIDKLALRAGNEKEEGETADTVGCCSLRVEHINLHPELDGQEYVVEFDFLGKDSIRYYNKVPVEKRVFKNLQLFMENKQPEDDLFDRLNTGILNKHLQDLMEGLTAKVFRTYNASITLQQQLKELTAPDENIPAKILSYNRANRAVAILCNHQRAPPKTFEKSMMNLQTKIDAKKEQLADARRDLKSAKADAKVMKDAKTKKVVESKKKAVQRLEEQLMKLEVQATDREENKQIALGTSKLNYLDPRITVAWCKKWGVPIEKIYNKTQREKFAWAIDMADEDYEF
Procedure, shortened: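 Suicide topo I cleavage complex pre-formed on radiolabeled oligoduplex. Religation started by adding 5 pmol of 13-mer ON6 with compound present, at 37 °C. 25-mer religation product resolved on 20% urea/polyacrylamide gel and quantified by phosphorimager.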

[7] = Inhibition of DNA topoisomerase 2-mediated relegation activity at 250 uM after 30 mins by agarose gel electrophoresis
[8] = molecular target: T1, DNA topoisomerase 1 (Homo sapiens); experiment: Inhibition of DNA topoisomerase 1 in human KB cells using [C14]thymidine assessed as protein-linked DNA breaks formation at 2.5 uM after 30 mins by […]; format: cell-based
Procedure, shortened: (§2)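 KB cells labeled with [14C]thymidine for 24 h, then treated with compound (2.5 or 22.5 µM) at 37 °C. Protein-linked DNA breaks quantified by potassium-SDS co-precipitation.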

[9] = Inhibition of DNA topoisomerase 2-mediated [alpha32P]dCTP-labelled pBR322 cleavage up to 25 uM after 30 mins by agarose gel electrophoresis
[10] = molecular target: T1, DNA topoisomerase 1 (Homo sapiens); experiment: Inhibition of recombinant DNA topoismerase1-mediated cleavage activity at 25 uM after 15 mins by […]
Procedure, shortened: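 32P-labeled ON5/ON4 oligoduplex (50 fmol) incubated with purified recombinant topoisomerase I (220 fmol) ± compound (25 µM) at 37 °C for 15 min. Stopped with SDS (0.5% final), then proteinase K digestion (1 mg/mL final). Cleavage products resolved on 20% denaturing urea/polyacrylamide gel.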

[11] = tested on: KB; experiment: Ratio of VP16 IC50 to compound IC50 for human KB cells; format: functional
[12] = molecular target: T1, DNA topoisomerase 1 (Homo sapiens); experiment: Inhibition of DNA topoisomerase 1 in human KB cells using [C14]thymidine assessed as protein-linked DNA breaks formation at 22.5 uM after 30 mins by […]; format: cell-based; procedure, shortened: as §2

Row | Compound | pIC50 [1] | pIC50 [2] | pIC50 [3] | pIC50 [4] | Ratio IC50 [5] | inhibition [6] | inhibition [7] | inhibition [8] | inhibition [9] | inhibition [10] | Ratio IC50 [11] | fold change (FC) [12]
1 | CC[C@@]1(O)C(=O)OCc2c1cc1n(c2=O)Cc2cc3ccccc3nc2-1 [CAMPTOTHECIN] | 7.62 | 6.37 | 8.06 | 8.17 | 48 | – | – | – | – | – | – | –
2 | CC[C@@](O)(C(=O)NC(C)C)c1cc2n(c(=O)c1CO)Cc1c-2nc2ccccc2c1/C=N\c1ccc(N[C@@H]2c3cc4c(cc3[C@@H](c3cc(OC)c(O)c(OC)c3)[C@H]3C(=O)OC[C@@H]32)OCO4)cc1 | 7.24 | 6.92 | 7.37 | 7.30 | 2.8 | Active | Active | Active | inactive | inactive | 10 | –
3 | CC[C@@](O)(C(=O)NC(C)C)c1cc2n(c(=O)c1CO)Cc1c-2nc2ccccc2c1/C=N\c1ccccc1N[C@@H]1c2cc3c(cc2[C@@H](c2cc(OC)c(O)c(OC)c2)[C@H]2C(=O)OC[C@@H]21)OCO3 | 6.85 | 6.69 | 7.22 | 7.21 | 2.8 | Active | Active | – | inactive | inactive | 8 | 7
4 | CC[C@@]1(O)C(=O)OCc2c1cc1n(c2=O)Cc2c-1nc1ccccc1c2/C=N\c1ccc(N[C@@H]2c3cc4c(cc3[C@@H](c3cc(OC)c(O)c(OC)c3)[C@H]3C(=O)OC[C@@H]32)OCO4)cc1 | 7.36 | 7.02 | 7.61 | 7.43 | 2.8 | Active | Active | Active | inactive | inactive | – | –
5 | COc1cc([C@@H]2c3cc4c(cc3[C@@H](O[C@@H]3O[C@@H]5CO[C@@H](C)O[C@H]5[C@H](O)[C@H]3O)[C@H]3COC(=O)[C@H]23)OCO4)cc(OC)c1O [ETOPOSIDE] | 6.43 | 6.47 | 6.32 | 4.26 | – | – | – | – | – | – | – | –
6 | CC[C@@]1(O)C(=O)OCc2c1cc1n(c2=O)Cc2c-1nc1ccccc1c2/C=N\c1ccccc1N[C@@H]1c2cc3c(cc2[C@@H](c2cc(OC)c(O)c(OC)c2)[C@H]2C(=O)OC[C@@H]21)OCO3 | 7.15 | 6.95 | 7.43 | 7.15 | 2.8 | Active | Active | Active | inactive | inactive | – | –
